Source: ChEMBL document CHEMBL4765360, “Design, synthesis and biological evaluation of novel potent STAT3 inhibitors based on BBI608 for cancer therapy” (Eur J Med Chem, 2020)
Activity calls are given as the source filed them. The rule behind the calls is not given here.

Experiments:
[1] = target: T1, Signal transducer and activator of transcription 3 (Homo sapiens, UniProt P40763); test: Inhibition of STAT3 in human MDA-MB-231 cells assessed as reduction in STAT3 Y705 phosphorylation in cytoplasm at 3 uM incubated for 24 hrs by immunofluorescence staining based fluorescence microscopy; type: subcellular
T1 sequence (P40763 whole entry): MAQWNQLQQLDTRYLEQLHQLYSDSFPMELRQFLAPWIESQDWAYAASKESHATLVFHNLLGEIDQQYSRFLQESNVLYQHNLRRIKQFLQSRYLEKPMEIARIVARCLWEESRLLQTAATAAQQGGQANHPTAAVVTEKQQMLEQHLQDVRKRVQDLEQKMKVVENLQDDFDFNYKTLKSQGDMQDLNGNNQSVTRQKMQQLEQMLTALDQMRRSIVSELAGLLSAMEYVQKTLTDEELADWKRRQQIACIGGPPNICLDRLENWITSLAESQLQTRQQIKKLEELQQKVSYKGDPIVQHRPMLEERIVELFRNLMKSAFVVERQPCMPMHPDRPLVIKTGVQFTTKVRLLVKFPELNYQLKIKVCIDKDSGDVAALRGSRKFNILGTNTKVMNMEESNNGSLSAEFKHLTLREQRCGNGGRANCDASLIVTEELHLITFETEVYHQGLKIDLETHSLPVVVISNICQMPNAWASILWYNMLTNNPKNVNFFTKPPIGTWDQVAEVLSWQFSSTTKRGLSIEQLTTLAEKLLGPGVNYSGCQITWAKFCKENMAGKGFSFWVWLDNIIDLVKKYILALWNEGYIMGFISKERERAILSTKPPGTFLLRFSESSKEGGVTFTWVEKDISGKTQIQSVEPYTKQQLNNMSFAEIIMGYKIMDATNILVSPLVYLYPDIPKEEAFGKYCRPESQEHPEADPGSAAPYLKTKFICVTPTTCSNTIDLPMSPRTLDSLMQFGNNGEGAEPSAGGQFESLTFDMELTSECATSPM
How it was run: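 MDA-MB-231 cells at 1×10^4 per dish, adhered overnight, then exposed to 3.0 µM for 24 h. Fixed in 4% paraformaldehyde and permeabilized with 0.5% Triton X-100. Blocked in 5% BSA for 1 h. Anti-p-STAT3 primary overnight at 4 °C, then Alexa Fluor 546 anti-rabbit for 1 h at RT. Hoechst nuclear stain; imaged by fluorescence microscopy.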

[2] = test system: MDA-MB-231; test: Induction of cell cycle arrest in human MDA-MB-231 cells assessed as G2/M phase accumulation at 4 uM incubated for 24 hrs by PI staining based flow cytometry analysis (reference value: 15.80 %); type: functional
[3] = test system: MDA-MB-231; test: Induction of cell cycle arrest in human MDA-MB-231 cells assessed as G2/M phase accumulation at 2 uM incubated for 24 hrs by PI staining based flow cytometry analysis (reference value: 15.80 %); type: functional
[4] = test system: MDA-MB-231; test: Induction of apoptosis in human MDA-MB-231 cells assessed as late apoptotic cells at 2 uM incubated for 24 hrs by annexin V-FITC and PI staining based flow cytometry analysis (reference value: 3.72 %); type: functional
[5] = test system: MDA-MB-468; test: Antiproliferative activity against human MDA-MB-468 cells overexpressing STAT3 assessed as reduction in cell growth incubated for 48 hrs by CCK-8 assay; type: functional, cell-based; conditions: MDA-MB-468, 48 h
How it was run: (§1)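 Cells seeded at 5000-7000/well and allowed to settle for 8 h at 37 °C, 5% CO2. Graded compound concentrations were then added in triplicate (DMSO <0.1%) for 48 h. Medium was replaced with 10% CCK-8 for 4 h (MDA-MB-231, MDA-MB-468) or 1 h (HepG2), and A450 was read. IC50 is mean ± SD of at least three independent experiments. HepG2 was grown in high-glucose DMEM with 10% FBS.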

[6] = test system: HepG2; test: Antiproliferative activity against human HepG2 cells overexpressed STAT3 assessed as reduction in cell growth incubated for 48 hrs by CCK-8 assay; type: functional, cell-based; conditions: HepG2, 48 h; how it was run: as §1
[7] = test system: MDA-MB-231; test: Induction of apoptosis in human MDA-MB-231 cells assessed as late apoptotic cells at 4 uM incubated for 24 hrs by annexin V-FITC and PI staining based flow cytometry analysis (reference value: 3.72 %); type: functional
[8] = test system: MDA-MB-231; test: Effect on STAT1 expression in human MDA-MB-231 cells at 0.75 to 3 uM incubated for 24 hrs by Western blot analysis; type: functional, cell-based; conditions: dose 0.75-3 µM
How it was run: (§2)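 MDA-MB-231 cells treated with a range of concentrations for 24 h. RIPA lysates with PMSF, 40 µg protein/lane, on 10% SDS-PAGE, then PVDF. Blocked in 5% milk/TBST for 2 h. Primary antibodies to STAT3, p-STAT3(Y705), STAT1, p-STAT1(Y701), c-Myc and Cyclin D1 overnight at 4 °C; GAPDH as loading control. HRP secondary for 1 h; ECL detection.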

[9] = test system: MDA-MB-231; test: Antiproliferative activity against human MDA-MB-231 cells overexpressing STAT3 assessed as reduction in cell growth incubated for 48 hrs by CCK-8 assay; type: functional, cell-based; conditions: MDA-MB-231, 48 h; how it was run: as §1
[10] = test system: MDA-MB-231; test: Antitumor activity against human MDA-MB-231 cells xenografted in BALB/c mouse assessed as reduction in tumor growth at 5 mg/kg, ip administered once daily for 21 days and measured on day 21 relative to control; type: functional; conditions: MDA-MB-231, ip, 504 h, time 21 day, read-out: TGI
How it was run: (§3)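 Female BALB/c nude mice, 5 weeks old (16–18 g), were given 5×10^6 MDA-MB-231 cells subcutaneously. At ~50 mm³, mice were randomized to three groups (n=6): vehicle, 5 or 10 mg/kg i.p. daily for 21 days. Tumor volume (length×width²/2) was measured every 3 days and body weight recorded. Tumors were excised and weighed at the end. TGI derived versus control; mean ± SEM.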

[11] = test system: MDA-MB-231; test: Induction of apoptosis in human MDA-MB-231 cells assessed as early apoptotic cells at 1 uM incubated for 24 hrs by annexin V-FITC and PI staining based flow cytometry analysis (reference value: 2.69 %); type: functional
[12] = test system: MDA-MB-231; test: Induction of apoptosis in human MDA-MB-231 cells assessed as viable cells at 2 uM incubated for 24 hrs by annexin V-FITC and PI staining based flow cytometry analysis (reference value: 93.37 %); type: functional; conditions: read-out: Activity
[13] = test system: MDA-MB-231; test: Induction of apoptosis in human MDA-MB-231 cells assessed as viable cells at 4 uM incubated for 24 hrs by annexin V-FITC and PI staining based flow cytometry analysis (reference value: 93.37 %); type: functional; conditions: read-out: Activity
[14] = test system: MDA-MB-231; test: Antitumor activity against human MDA-MB-231 cells xenografted in BALB/c mouse assessed reduction in tumor weight at 10 mg/kg, ip administered once daily for 21 days and measured on day 21 relative to control; type: functional; set-up: scale not given: the % may be the effect or the level left; conditions: dose 10 mg/kg/day; time 21 day; how it was run: as §3
[15] = target: T1, Signal transducer and activator of transcription 3; test: Inhibition of STAT3 in human MDA-MB-231 cells assessed as reduction in Cyclin D1 expression incubated for 24 hrs by Western blot analysis; type: cell-based; conditions: dose 0.75-3 µM; how it was run: as §2
[16] = test system: MDA-MB-231; test: Effect on STAT3 expression in human MDA-MB-231 cells at 0.75 to 3 uM incubated for 24 hrs by Western blot analysis; type: functional, cell-based; conditions: dose 0.75-3 µM; how it was run: as §2
[17] = target: T1, Signal transducer and activator of transcription 3; test: Displacement of 5-FAM-GpYLPQTV-NH2 from His-tagged STAT3 (unknown origin) (127 to 722 residues) incubated for 30 mins followed by fluorescent peptide probe addition and measured after 1 hr by fluorescence polarization based competition binding assay
[18] = test system: MDA-MB-231; test: Induction of apoptosis in human MDA-MB-231 cells assessed as necrotic cells at 2 uM incubated for 24 hrs by annexin V-FITC and PI staining based flow cytometry analysis (reference value: 0.23 %); type: functional
[19] = test system: MDA-MB-231; test: Induction of cell cycle arrest in human MDA-MB-231 cells assessed as S phase accumulation at 2 uM incubated for 24 hrs by PI staining based flow cytometry analysis (reference value: 26.21 %); type: functional
[20] = test system: MDA-MB-231; test: Induction of apoptosis in human MDA-MB-231 cells assessed as late apoptotic cells at 1 uM incubated for 24 hrs by annexin V-FITC and PI staining based flow cytometry analysis (reference value: 3.72 %); type: functional
[21] = test system: MDA-MB-231; test: Antitumor activity against human MDA-MB-231 cells xenografted in BALB/c mouse assessed reduction in tumor weight at 5 mg/kg, ip administered once daily for 21 days and measured on day 21 relative to control; type: functional; conditions: MDA-MB-231, ip, 504 h, time 21 day; how it was run: as §3
[22] = target: T1, Signal transducer and activator of transcription 3; test: Inhibition of STAT3 in human MDA-MB-231 cells assessed as reduction in c-myc expression incubated for 24 hrs by Western blot analysis; type: cell-based; conditions: dose 0.75-3 µM; how it was run: as §2
[23] = test system: MDA-MB-231; test: Induction of cell cycle arrest in human MDA-MB-231 cells assessed as G0/G1 phase accumulation at 2 uM incubated for 24 hrs by PI staining based flow cytometry analysis (reference value: 57.99 %); type: functional

inhibition [1]: Active
IC50 [5]: 770 nM
IC50 [6]: 1240 nM
IC50 [9]: 670 nM
inhibition [15]: Dose-dependent effect
IC50 [17]: 5180 nM
inhibition ([17]; time 1.5 hrs): Dose-dependent effect
inhibition [22]: Dose-dependent effect
Structure (SMILES): COc1ccc(NC2=CC(=O)c3cc(C(C)=O)oc3C2=O)cc1
Activity [2]: 7.52%
Activity [3]: 13.3%
Activity [4]: 12.69%
Activity [7]: 22.03%
Activity [8]: inactive
inhibition in vivo at 5 mg/kg/day [10]: 8.42%
Activity [11]: 5.21%
viability at 2 µM [12]: 82.2%
viability at 4 µM [13]: 67%
Activity [14]: 45.19%
Activity [16]: inactive
Activity [18]: 0.38%
Activity [19]: 46.21%
Activity [20]: 6.51%
inhibition in vivo at 5 mg/kg/day [21]: 26%
Activity [23]: 40.49%
